Source: ChEMBL document CHEMBL1147710, “Synthesis of (2E)-3-{2-[(substituted benzyl)oxy]phenyl}acrylaldehydes as novel anti-inflammatory agents” (Bioorg Med Chem Lett, 2006)

Legend:
[1] = test system: Neutrophil; assay: Formation of PMA-induced superoxide in Sprague-Dawley rat neutrophil at 10 uM per 10^6 cells after 30 min; format: functional
Procedure, shortened: (§1)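 Superoxide generation by rat (Sprague Dawley) neutrophils stimulated with PMA at 3 nM. Test range 1–30 µM. Readout is superoxide formed in nmol/10⁶ cells/30 min, with percent inhibition versus control. N = 3.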

[2] = test system: Neutrophil; assay: Inhibition of PMA-induced superoxide formation in Sprague-Dawley rat neutrophil at 10 uM; format: functional; procedure, shortened: as §1
[3] = test system: Neutrophil; assay: Formation of fMLP-induced superoxide in Sprague-Dawley rat neutrophil at 1 uM per 10^6 cells after 30 min; format: functional
Procedure, shortened: (§2)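 Rat (Sprague Dawley) neutrophils were stimulated with fMLP (0.3 µM) plus cytochalasin B (5 µg/mL). Superoxide formed was reported as nmol/10⁶ cells/30 min and percent inhibition versus control. IC50 was derived from the […] concentration series. N = 3.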

[4] = test system: Neutrophil; assay: Inhibition of fMLP-induced superoxide formation in Sprague-Dawley rat neutrophil at 1 uM; format: functional; procedure, shortened: as §2
[5] = test system: Neutrophil; assay: Inhibition of fMLP-induced superoxide formation in Sprague-Dawley rat neutrophil at 3 uM; format: functional; procedure, shortened: as §2
[6] = test system: Neutrophil; assay: Formation of fMLP-induced superoxide in Sprague-Dawley rat neutrophil at 3 uM per 10^6 cells after 30 min; format: functional; procedure, shortened: as §2
[7] = test system: Neutrophil; assay: Formation of fMLP-induced superoxide in Sprague-Dawley rat neutrophil at 10 uM per 10^6 cells after 30 min; format: functional; procedure, shortened: as §2
[8] = test system: Neutrophil; assay: Inhibition of fMLP-induced superoxide formation in Sprague-Dawley rat neutrophil; format: functional, cell-based; procedure, shortened: as §2
[9] = test system: Neutrophil; assay: Inhibition of fMLP-induced superoxide formation in Sprague-Dawley rat neutrophil at 10 uM; format: functional; procedure, shortened: as §2
[10] = test system: Neutrophil; assay: Inhibition of PMA-induced superoxide formation in Sprague-Dawley rat neutrophil at 30 uM; format: functional; procedure, shortened: as §1
[11] = test system: Neutrophil; assay: Formation of PMA-induced superoxide in Sprague-Dawley rat neutrophil at 30 uM per 10^6 cells after 30 min; format: functional; procedure, shortened: as §1
[12] = test system: Neutrophil; assay: Formation of fMLP-induced superoxide in Sprague-Dawley rat neutrophil at 30 uM per 10^6 cells after 30 min; format: functional; procedure, shortened: as §2
[13] = test system: Neutrophil; assay: Inhibition of fMLP-induced superoxide formation in Sprague-Dawley rat neutrophil at 30 uM; format: functional; procedure, shortened: as §2
[14] = test system: Neutrophil; assay: Increase in cAMP level in Sprague-Dawley rat neutrophil; format: functional, cell-based
Procedure, shortened: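 Neutrophils were treated for 10 min with the indicated concentrations, with DMSO giving the basal level. Cellular cAMP was measured by enzyme immunoassay kit. Values are means SD of three experiments.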

[15] = test system: Neutrophil; assay: Inhibition of PMA-induced superoxide formation in Sprague-Dawley rat neutrophil; format: functional, cell-based; procedure, shortened: as §1
[16] = test system: Neutrophil; assay: Inhibition of fMLP-induced superoxide formation in Sprague-Dawley rat neutrophil at 5 uM; format: functional
[17] = test system: Neutrophil; assay: Inhibition of PMA-induced superoxide formation in Sprague-Dawley rat neutrophil at 1 uM; format: functional; procedure, shortened: as §1
[18] = test system: Neutrophil; assay: Formation of PMA-induced superoxide in Sprague-Dawley rat neutrophil at 3 uM per 10^6 cells after 30 min; format: functional; procedure, shortened: as §1
[19] = test system: Neutrophil; assay: Formation of PMA-induced superoxide in Sprague-Dawley rat neutrophil at 1 uM per 10^6 cells after 30 min; format: functional; procedure, shortened: as §1
[20] = test system: Neutrophil; assay: Formation of fMLP-induced superoxide in Sprague-Dawley rat neutrophil at 5 uM per 10^6 cells after 30 min; format: functional
[21] = test system: Neutrophil; assay: Inhibition of PMA-induced superoxide formation in Sprague-Dawley rat neutrophil at 3 uM; format: functional; procedure, shortened: as §1

Row | SMILES | Activity [1] [nmol] | inhibition at 10 µM [2] [%] | inhibition at 3 µM [5] [%] | Activity [6] [nmol] | Activity [7] [nmol] | IC50 [8] [µM] | inhibition at 10 µM [9] [%] | inhibition at 30 µM [10] [%] | Activity [11] [nmol] | Activity [12] [nmol] | inhibition at 30 µM [13] [%] | further results
1 | COc1ccc(OCc2cccc(Cl)c2)c(/C=C/C=O)c1 | 10.3 | -35.7 | 36.8 | 1.82 | 0.67 | 4.2 | 77.7 | -31.2 | 9.96 | – | – | Activity [3]: 2.54 nmol; inhibition at 1 µM [4]: 11.4%
2 | O=C/C=C/c1ccccc1OCc1ccc(Cl)c(Cl)c1 | 7.77 | 1.9 | 29.4 | 2.03 | 0.6 | 4.3 | 79.8 | -51.1 | 11.4 | – | – | Activity [3]: 2.56 nmol; inhibition at 1 µM [4]: 11.7%
3 | O=Cc1ccccc1OCc1ccccc1 | – | – | 36.1 | 1.01 | 0.86 | 15.6 | 40.6 | – | – | 0.62 | 60.8 | Activity [14]: Dose-dependent effect
4 | O=C/C=C/c1ccccc1OCc1ccccc1F | 9.45 | -24.1 | 47.5 | 1.48 | 0.72 | 3.3 | 75.1 | -29.4 | 9.82 | 0.35 | 87.6 | –
5 | COc1ccc(OCc2ccccc2Cl)c(/C=C/C=N/O)c1 | 5.27 | 1.5 | 29.5 | 2.45 | 2.09 | 9.5 | 40.4 | -44.4 | 7.62 | 0.78 | 77.7 | –
6 | CN1CCN(CCCN2c3ccccc3Sc3ccc(C(F)(F)F)cc32)CC1 [TRIFLUOPERAZINE] | – | 83.3 | 1.7 | 2.8 | 0.54 | 6.6 | 79.5 | – | – | – | – | IC50 [15]: 2.7 µM; inhibition at 5 µM [16]: 24.2%; inhibition at 1 µM [17]: 27.6%; Activity [18]: 3.4 nmol; Activity [19]: 5.48 nmol; Activity [20]: 2.1 nmol; inhibition at 3 µM [21]: 55.4%
7 | O=C/C=C/c1ccccc1OCc1ccccc1Cl | 9.86 | -30.1 | 40.1 | 1.69 | 0.82 | 4.4 | 71.4 | -10.9 | 8.39 | 0.29 | 89.7 | –
8 | O=C/C=C/c1ccccc1OCc1cccc(Cl)c1Cl | 6.72 | 11.2 | – | – | 2.39 | – | 17.4 | 17.3 | 6.29 | 1.75 | 39.9 | –
9 | O=C/C=C/c1ccccc1OCc1cccc(F)c1 | 8.07 | -6.2 | 40.3 | 1.7 | 0.76 | 4.5 | 73 | -23.7 | 9.38 | 0.46 | 83.9 | –
10 | COc1ccc(COc2ccccc2/C=C/C=O)cc1 | 9.45 | -24.5 | 44.6 | 1.58 | 0.81 | 3.8 | 71.3 | -22.2 | 9.28 | 0.33 | 88.2 | –
11 | O=C/C=C/c1ccccc1OCc1ccccc1 | 8.61 | -13.5 | 31.8 | 1.96 | 1.05 | 6.4 | 63.7 | -23.6 | 9.39 | 0.48 | 83.2 | –
12 | COc1ccc(OCc2ccc(Cl)cc2)c(/C=C/C=N/O)c1 | 11.9 | -124 | – | – | 2.53 | – | 27.9 | -132 | 12.1 | 2.41 | 31.6 | –
13 | O=C/C=C/c1ccccc1OCc1ccc(Cl)cc1 | 9.41 | -23.9 | 22.4 | 2.23 | 1.05 | 7.4 | 63.1 | -22 | 9.26 | 0.37 | 86.9 | –
14 | COc1ccc(OCc2ccc(Cl)cc2)c(/C=C/C=O)c1 | 9.39 | -23.3 | – | – | 2.1 | – | 27.1 | -25.5 | 9.55 | 1.9 | 33.4 | –
15 | Cc1ccc(COc2ccccc2/C=C/C=O)cc1 | 8.53 | -13.2 | 21.9 | 2.24 | 1.57 | 11 | 45.1 | -25.8 | 9.51 | 0.78 | 73.2 | –
16 | O=C/C=C/c1ccccc1OCc1cccc(Cl)c1 | 9.85 | -30.1 | 31.2 | 2 | 0.99 | 5.9 | 65.7 | -18.7 | 9.06 | 0.34 | 88 | –
17 | COc1ccc(OCc2ccccc2Cl)c(/C=C/C=O)c1 | 8.94 | -17.5 | – | – | 1.89 | – | 34.3 | -26.9 | 9.63 | 1.69 | 40.9 | –
18 | COc1ccc(OCc2ccccc2)c(/C=C/C=O)c1 | 9.42 | -24 | 52.2 | 1.37 | 0.53 | 2.6 | 81.2 | -20.9 | 9.19 | – | – | Activity [3]: 2.09 nmol; inhibition at 1 µM [4]: 26.7%
19 | O=C/C=C/c1ccccc1OCc1ccc(Cl)cc1Cl | 9.29 | -22.7 | – | – | 2.16 | – | 24.4 | -29.8 | 9.84 | 1.76 | 39.9 | –
20 | COc1ccc(OCc2ccccc2)c(/C=C/C=N/O)c1 | 4.97 | 7.6 | 41.9 | 2.03 | 1.05 | 4.3 | 70 | -29.4 | 6.9 | 0.48 | 86 | –
21 | O=C/C=C/c1ccccc1OCc1c(Cl)cccc1Cl | 11.4 | -50.6 | – | – | 1.71 | – | 40.3 | -59.2 | 12 | 1.54 | 46.8 | –
